# An excerpt weighted towards active compounds, which were near 4.6% of everything screened.
# OX1R antag-1: blocks the human orexin 1 receptor | O43613 | OX1R-expressing cells, FRET antagonist read-out | inhibition, % at 6.6 µM | 1.8% of 330,000 active; in the data active means inhibition mostly above about 38%, no sharp cut-off; inactive means mostly below about 40%;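 further: 0% = agonist challenge alone and 100% = reference antagonist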
# CHO parental Ca: counter-screen: ATP calcium response change in parental CHO cells; inhibition, % at 5.6 µM; 0.63% of 330,000 active; parental CHO-K1, ATP-induced calcium, Fluo-8 fluorescence;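 active means inhibition above that plate's mean sample inhibition plus 3 SD, cut at about 26% in these data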;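 further: 0% = ATP-challenged DMSO wells and 100% = DMSO wells without ATP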
#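 Assay system – parental CHO cells · Reagent – ATP stimulus · Detection – intracellular calcium via Fluo-8 no-wash fluorescent dye · Evaluation – percent inhibition of ATP-evoked calcium rise, normalized to controls · Controls – ATP wells versus no-ATP DMSO wells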
# OX1R antag-2: human HCRTR1 antagonism; O43613; CHO/OX1R cells, Fluo-8 calcium fluorescence, orexin A; inhibition, % at 5 µM; 0.43% of 330,000 active;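 active means inhibition above its plate's threshold, mean inhibition of all tested compounds on the plate plus 3 SD, cut at about 37% in these data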;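 further: 0% = orexin A challenge wells and 100% = SB-334867-A antagonist wells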
# TAAR1 antagonist: antagonists of human TAAR1; Q96RJ0; CHO RD-HGA16 TAAR1, Fluo-8 calcium fluorescence, antagonist; inhibition, % at 3 µM; 1.5% of 360,000 active; AID 624466;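 active means inhibition above a per-plate cutoff, the mean inhibition of test compounds on that plate plus 3 SD, cut at about 49% in these data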;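 further: 0% = DMSO plus EC80 beta-PEA response and 100% = DMSO alone without agonist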
# Target sequence (Q96RJ0 whole entry, looked up): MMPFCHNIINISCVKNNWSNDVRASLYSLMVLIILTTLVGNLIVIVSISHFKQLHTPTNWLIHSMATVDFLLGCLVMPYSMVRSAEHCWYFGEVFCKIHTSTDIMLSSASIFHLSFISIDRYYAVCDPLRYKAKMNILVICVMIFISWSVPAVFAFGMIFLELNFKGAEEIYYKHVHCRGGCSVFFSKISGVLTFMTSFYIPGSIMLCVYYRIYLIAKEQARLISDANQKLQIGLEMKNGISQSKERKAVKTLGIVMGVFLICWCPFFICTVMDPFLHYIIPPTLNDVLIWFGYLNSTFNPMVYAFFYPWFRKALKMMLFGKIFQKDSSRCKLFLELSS
#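 Assay system: CHO-derived RD-HGA16 cells stably expressing human TAAR1 plus Gα16. Timing: 140 s kinetic read after compound, 140 s after agonist. Technique: kinetic Fluo-8 calcium fluorescence measurement. Measure: % inhibition of agonist calcium response.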
# TAAR1 ag: human TAAR1 agonism. CHO RD-HGA16 TAAR1, Fluo-8 calcium fluorescence; vehicle wells 0%, saturating PEA agonist 100%. AID 624467. 0.99% of 360,000 active. Q96RJ0. activation, % at 3 µM;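 active means activation above the mean activation of all test compounds in the run plus 3 SD, cut at about 38% in these data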
#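 Repeats: no replicates (n 1) | Material: CHO-derived RD-HGA16 cells with stable Gα16 and human TAAR1 | Technique: Kinetic Fluo-8 calcium fluorescence | Schedule: 17-24 h seeding, 75 min 37 °C dye, 30 min RT | Evaluation: % activation from peak over basal fluorescence ratio, DMSO-to-PEA scaled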
# GPR7 antagonist: blocks human GPR7 receptor signaling; P48145; GPR7-expressing cells, fluorescence antagonist assay; 1.1% of 290,000 active; inhibition, % at 4.4 µM; in the data active means inhibition above about 16%, passing the limit was not always enough;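 further: cells stimulated with the agonist NPW; 0% = agonist with vehicle and 100% = vehicle without agonist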
# Target sequence (P48145 whole entry, looked up): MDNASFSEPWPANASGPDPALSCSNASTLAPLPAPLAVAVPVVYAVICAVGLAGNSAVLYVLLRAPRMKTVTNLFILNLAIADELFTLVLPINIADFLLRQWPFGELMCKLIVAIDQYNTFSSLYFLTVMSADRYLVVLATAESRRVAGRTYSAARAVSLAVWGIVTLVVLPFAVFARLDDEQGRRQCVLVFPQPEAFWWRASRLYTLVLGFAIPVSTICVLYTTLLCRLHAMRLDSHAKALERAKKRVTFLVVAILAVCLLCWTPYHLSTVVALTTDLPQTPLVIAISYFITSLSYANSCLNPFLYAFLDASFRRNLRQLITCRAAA
# OX1R HTRF conf: OX1R (human) antagonism, HTRF confirmed. AID 492964. inhibition, % at 6.6 µM. shares compounds with OX1R antag-1. OX1R-expressing cells, HTRF antagonist assay. 49% of 1,800 active; in the data active means inhibition above about 55%;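 further: CHO cells expressing OX1R stimulated with orexin A at about EC80; 0% = agonist challenge alone and 100% = reference antagonist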
# CHO-K1 HTRF cnt: counter-screen for OX1R antagonists: effect in parental CHO-K1 cells. shares compounds with OX1R antag-1. HTRF counterscreen. inhibition, % at 6.6 µM. 48% of 1,800 active. AID 493232; in the data active means inhibition above about 17%;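 further: 0% = agonist challenge with vehicle and 100% = vehicle alone without agonist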
# * hit, by the source's call; . = no result shown.
SMILES,OX1R antag-1,CHO parental Ca,OX1R antag-2,TAAR1 antagonist,TAAR1 ag,GPR7 antagonist,OX1R HTRF conf,CHO-K1 HTRF cnt
CC(C)(C)NCCOCCOc1ccc(Cl)cc1C(C)(C)C,7,-7,-19,7,5,9,.,.
C=CCOn1c(=O)c(-c2ccccc2)[n+]([O-])c2ccccc21,122*,-14,-29,-3,0,1,35,47*
COc1ccccc1NC(=O)C1CCN(S(=O)(=O)c2ccc3c(c2)CC(C)N3C(C)=O)CC1 (centres undefined),6,-13,-13,-3,1,-5,.,.
CC1CN(C(=O)CCC(=O)NCCCN2C(C)CCCC2C)c2ccccc2O1 (centres undefined),2,-10,-9,-5,1,-1,.,.
CCCn1c(SCC(=O)Nc2nnc(-c3ccccc3)s2)nnc1-c1ccccn1,78*,-37,10,13,3,-3,65*,11
CC1CCN(C(=O)CN(C)S(=O)(=O)c2cccc3nsnc23)CC1,83*,-12,-24,-9,12,0,30,36*
CCOCCCNC(=O)C(c1ccccc1)N(Cc1ccc2c(c1)OCO2)C(=O)c1ccccc1O (centres undefined),32,-28,-31,15,2,-17,.,.
CSc1nnc2c(n1)OC(C)=Nc1ccccc1-2,79*,0,-9,-10,10,-2,60*,101*
CC1CCN(CCc2nc3cc(NC(=O)Nc4ccccc4)ccc3n2C)CC1,4,-7,-16,9,1,2,.,.
O=C(N/N=C/c1ccncc1)c1cc([N+](=O)[O-])cc([N+](=O)[O-])c1,86*,-8,-20,-13,6,-12,50,74*
CCN(CC(=O)NC)S(=O)(=O)c1ccc(C)cc1,14,-7,-12,3,8,-14,.,.
CC(=O)c1c(C)[nH]c(C(=O)COC(=O)CN2C(=O)C3CCCCC3C2=O)c1C (centres undefined),3,-6,-1,2,13,.,.,.
CCOC(=O)[C@@H]1[C@H]2COc3cc(OC)ccc3[C@@H]2N2C(=O)N(c3ccc(C(F)(F)F)cc3)C(=O)[C@@]12C,28,-19,-15,-18,1,6,.,.
CC(C)C[C@H](NC(=O)N1CC(=O)Nc2ccccc21)C(=O)N[C@@H](Cc1c[nH]c2ccccc12)C(=O)O,82*,0,20,-12,1,-4,44,5
CCOC(=O)N1CCN(C(=O)CN(Cc2ccccc2)S(C)(=O)=O)CC1,15,-1,2,-10,0,-16,.,.
CCC(=O)Nc1ccc(-c2nc(-c3ccccc3)n(CC(=O)N3CCCCC3)n2)cc1,32,-6,-18,48,18,-14,.,.
O=C(CCN1C(=O)c2cccc3cccc(c23)C1=O)NCC1CCCO1 (centres undefined),92*,10,-15,-9,1,-18,49,40*
COc1ccc(CCN(Cc2ccccn2)C(=S)Nc2ccccc2F)cc1OC,32,-5,-20,-15,1,2,.,.
COc1ccc(NC(=O)CS(=O)CC(=O)NCC2OCCc3ccccc32)cc1 (centres undefined),27,-9,-15,-14,10,-5,.,.
CC(C)(CO)Nc1ccc([N+](=O)[O-])cc1[N+](=O)[O-],94*,1,5,-14,-1,-4,34,38*
CCC1=Nc2ccccc2-c2nnc(SC)nc2O1,197*,-12,-17,-27,0,-7,68*,95*
Cc1cccc(C(=O)NC2CCN(S(=O)(=O)c3cccc(F)c3)CC2)c1,.,.,.,14,-1,.,.,.
Cc1ccc[n+](-c2nc3ccccc3nc2C(=C=[N-])C#N)c1,96*,4,5,-17,2,-9,36,41*
COc1ccc(C(=O)Nc2nc(-c3cccs3)cs2)cc1,90*,-15,-7,7,5,-1,65*,20*
O=C1C2CCCCN2C(=O)N1CCCN1CCN(c2cccc(C(F)(F)F)c2)CC1 (centres undefined),.,.,.,-14,0,.,.,.
SMILES,OX1R antag-1,CHO parental Ca,OX1R antag-2,TAAR1 antagonist,TAAR1 ag,GPR7 antagonist,OX1R HTRF conf,CHO-K1 HTRF cnt
NC(=O)c1ccc(Nc2ccc([N+](=O)[O-])cc2[N+](=O)[O-])cc1,107*,-9,-4,-10,2,12,42,54*
NC(=O)C1CCN(C2=C(NS(=O)(=O)c3ccccc3)C(=O)c3ccccc3C2=O)CC1,129*,-6,-18,10,14,9,59*,76*
CCn1c2ccccc2c2cc(NC(=O)c3cccc([N+](=O)[O-])c3C)ccc21,26,-13,-6,8,-1,-4,.,.
COc1cc(/C=C2\OC(=O)c3c(OC)cccc32)ccc1O,79*,0,-14,10,12,-2,58*,13
O=C(N/N=C/c1cccnc1)c1ccc([N+](=O)[O-])cc1,107*,-2,-14,-2,4,2,37,82*
COc1ccc(-n2nc([N+](=O)[O-])c(=NC3CCN(Cc4ccccc4)CC3)n2O)cc1,79*,-20,-37,4,4,-7,61*,55*
COc1ccc(Cl)cc1-c1nc(SCC(=O)NC(C)C(C)C)n[nH]1 (centres undefined),18,-27,-13,-1,1,10,.,.
CC1(C(=O)NS(=O)(=O)c2cccc(F)c2)CCN1C(=O)C1CCCCC1 (centres undefined),.,.,.,-7,0,.,.,.
Clc1ccccc1-c1nc(N/N=C/c2cccnc2)c2ccccc2n1,22,-39,-37,30,8,8,.,.
CCC1CCCCN1C(=O)COC(=O)CSc1ccc(C(N)=O)cc1[N+](=O)[O-] (centres undefined),20,-17,-12,-11,5,.,.,.
O=C(NCc1ccccc1)NCC12CC3CC(CC(C3)C1)C2,14,-4,-26,-13,0,-12,.,.
N#Cc1nc(COc2ccc(F)cc2)oc1N1CCCCC1,21,-9,-13,-6,1,-7,.,.
O=C(NCc1ccccc1)c1ccc(CS(=O)(=O)Cc2ccc(F)cc2)o1,12,-10,-24,-16,2,-9,.,.
CCc1cc2c(=O)c(-c3nc(C)cs3)coc2cc1O,82*,-7,12,7,0,-33,78*,-1
CC1=CC(=NOC(=O)/C=C/c2ccccc2)C=C(C)C1=O,82*,-9,3,-7,15,-17,29,3
O=c1c2ccccc2nc2n1CC/C2=C\N1CCN(c2ccc([N+](=O)[O-])cc2)CC1,94*,-6,-12,0,1,.,32,23*
C/C(=N/NC(=O)CNC(=O)c1cccnc1)c1ccc([N+](=O)[O-])cc1,90*,7,-11,-3,9,-7,52,44*
COc1cc(CNCCSc2nnnn2C)cc(Br)c1OCc1ccccc1F,95*,-12,-17,3,7,7,16,9
